Data taken from ChEMBL document CHEMBL1154198, “Chemical genetics of Plasmodium falciparum” (Nature, 2010).

Legend:
Plasmodium falciparum [1] = assay: ST_JUDE: Plasmodium falciparum K1 EC50 (uM) as measured by SYBR green dye; type: functional, organism-based
Plasmodium falciparum [2] = assay: ST_JUDE: Plasmodium falciparum 3D7 EC50 (uM) as measured by SYBR green dye; type: functional, organism-based
Toxoplasma gondii = assay: ST_JUDE: Growth inhibition of to Toxoplasma gondii, in human U-2OS cells, as measured by luciferase.; type: functional, organism-based; conditions: RH, U2OS
Method in brief: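 T. gondii parasites engineered to express luciferase; drug sensitivity read by luminescence.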

Trypanosoma brucei = assay: ST_JUDE: Cytotoxicity using luciferase to measure ATP as an indicator of the viability of Trypanosoma brucei; type: functional, organism-based
Leishmania major = assay: ST_JUDE: Cytotoxicity using Alamar Blue to measure viability of Leishmania major; type: functional, organism-based
Method in brief: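 L. major promastigotes; drug susceptibility read with Alamar Blue.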

[3] = ST_JUDE: Cytotoxicity using luciferase to measure ATP as an indicator of the viability of human foreskin fibroblast cells (BJ); type: toxicity, cell-based
[4] = ST_JUDE: Cytotoxicity using luciferase to measure ATP as an indicator of the viability of human Burkitt''s lymphoma lymphoblast cells (Raji); type: toxicity, cell-based
[5] = ST_JUDE: Cytotoxicity using luciferase to measure ATP as an indicator of the viability of human epithelial embryonic kidney cells (HEK293); type: toxicity, cell-based
[6] = ST_JUDE: Cytotoxicity using luciferase to measure ATP as an indicator of the viability of human epithelial hepatocellular carcinoma cells (HepG2); type: toxicity, cell-based

Row | Compound | EC50 (Plasmodium falciparum [1]) | EC50 (Plasmodium falciparum [2]) | also measured
1 | Cc1ccc2nc(Nc3nc(O)c4ccccc4n3)nc(C)c2c1 | 4.56 µM | 6.29 µM | –
2 | O=C(NC(c1cccc([N+](=O)[O-])c1)c1cc(Cl)c2cccnc2c1O)c1cccnc1 (stereo unspecified) | 2.73 µM | 4.65 µM | –
3 | CCOc1ccc(N2C(N)=NC(N)=NC2(C)C)cc1 | > 15 µM | 0.238 µM | –
4 | CCOc1ccc(-c2nonc2NC(=O)CC(C)C)cc1OCC | 3.78 µM | 3.14 µM | –
5 | O=C(Nc1ccccc1-c1nc2ccccc2s1)C(Cl)(Cl)Cl | 2.69 µM | > 15 µM | –
6 | CCCCCCCCn1ccc(=N)cc1 | 1.41 µM | 2.18 µM | –
7 | CC(C)CN1C(=O)c2ccccc2C(C(=O)Nc2cccc(C(F)(F)F)c2)C1c1cccs1 (stereo unspecified) | – | – | EC50 (Toxoplasma gondii): > 25.9 µM; EC50 (Trypanosoma brucei): 3.3 µM; EC50 (Leishmania major): > 20.2 µM; EC50 [3]: > 47.2 µM; EC50 [4]: > 47.2 µM; EC50 [5]: > 47.2 µM; EC50 [6]: 37.7 µM
8 | Cc1cc(Nc2ccc(C)c(F)c2)n2nc(C)nc2n1 | 3.09 µM | 1.29 µM | –
9 | COc1ccc2c(c1)C(=NN=C(N)N)c1cc(OC)ccc1-2 | 1.01 µM | 0.506 µM | –
10 | CN1C=CC(=Cc2sc3ccccc3[n+]2C)C=C1 | 0.389 µM | 0.873 µM | –
11 | O=C1CC(C(=O)N2CCC(c3nc(-c4cccnc4)ncc3-c3ccccc3)CC2)c2ccccc21 (stereo unspecified) | 4.09 µM | 2.73 µM | –
12 | Cc1ccc(C(C)C)c(OCc2nc3ccccc3n2C)c1 | > 15 µM | > 15 µM | –
13 | CCc1ccc(NC(=O)C2c3cc(OC)c(OC)cc3C(=O)N(C)C2c2cccs2)cc1 (stereo unspecified) | 3.8 µM | 3.54 µM | –
14 | COc1cccc(C2C(C(=O)Nc3ccccc3C)=C(C)Nc3nnnn32)c1 (stereo unspecified) | > 15 µM | > 15 µM | –
15 | O=C1CC(O)(C(F)(F)C(F)(F)F)Oc2ccccc21 (stereo unspecified) | 2.48 µM | 2.57 µM | –
16 | Cc1ccccc1NC(=O)Nc1ccnn1C1CCN(Cc2ccc(OC(C)C)cc2)CC1 | > 15 µM | 6.74 µM | –
17 | CCOC(=O)c1ccc(NC(=O)c2cc([N+](=O)[O-])ccc2NC(=O)CNC2CCN(Cc3ccccc3)CC2)cc1 | 3.68 µM | 1.27 µM | –
18 | CC(=O)OCCCCCCCCCCC[N+]1(C)CCCCC1 | 5.48 µM | > 15 µM | –

Row | Compound | EC50 (Plasmodium falciparum [1]) | EC50 (Plasmodium falciparum [2]) | also measured
19 | CC(C)(C)c1ccc(O)c(CN2CCN(c3ccccc3)CC2)c1 | 0.51 µM | 1.1 µM | –
20 | Oc1ccc(I)cc1/C=C/c1cc(O)c2ccccc2n1 | 5.34 µM | > 15 µM | –
21 | S=C(N/N=C(/c1ccccc1)c1ccccn1)Nc1ccccc1 | 0.48 µM | 0.317 µM | –
22 | CCN1CCN(CCNC(=O)c2ccc(/C=C3/Sc4ccccc4N(Cc4cccc(Cl)c4)C3=O)cc2)CC1 | > 15 µM | > 15 µM | –
23 | CCOc1ccccc1C(=O)Nc1cc2c3c(c1)CCN3C(=O)CC2 | > 15 µM | > 15 µM | –
24 | C=CCn1c(=N)n(CC(O)COc2cccc(C)c2)c2ccccc21 (stereo unspecified) | > 15 µM | 7.13 µM | –
25 | CN(C)CCNC(=O)c1[nH]c2ccccc2c1Sc1ccc(Cl)cc1 | 3.5 µM | 4.53 µM | –
26 | CCN(CC)CCNC(=O)c1cc2c(-c3cccc(OC)c3)nn(C)c2s1 | > 15 µM | 4.04 µM | –
27 | COc1cccc(NC(=O)C2c3ccccc3C(=O)N(CC(C)C)C2c2cccs2)c1 (stereo unspecified) | – | 0.175 µM | EC50 (Toxoplasma gondii): > 22.3 µM; EC50 (Trypanosoma brucei): 7.54 µM; EC50 (Leishmania major): > 17.5 µM; EC50 [3]: > 40.8 µM; EC50 [4]: > 40.8 µM; EC50 [5]: > 40.8 µM; EC50 [6]: > 40.8 µM
28 | Cc1ccccc1-c1cnc(-c2cccnc2)nc1C1CCN(C(=O)CCCc2cccs2)CC1 | 4.53 µM | 5.76 µM | –
29 | Cn1c(-c2ccc(F)cc2)[n+](C)c2ccccc21 | 3.79 µM | 1.88 µM | –
30 | COC(=O)Nc1ccc(S(=O)(=O)ON=C2C=C(C(C)(C)C)C(=O)C(C(C)(C)C)=C2)cc1 | 0.389 µM | 6.84 µM | –
31 | Cc1cc(O)nc(Nc2nc(C)c3cccc(C)c3n2)n1 | > 15 µM | > 15 µM | –
32 | CCOC(=O)c1cccc(NC(=O)CC2C(=O)N(c3ccc(F)cc3)C(=O)N2C2CCCC2)c1 (stereo unspecified) | 0.984 µM | 0.344 µM | –
33 | COc1ccc2cc(C(=O)C3CCCN(C4CCN(C(C)C)CC4)C3)ccc2c1 (stereo unspecified) | > 15 µM | 7.92 µM | –
34 | Cc1cccc(N2COc3ccc(C(C)(C)C)cc3C2)c1 | > 15 µM | > 15 µM | –
35 | CC(C)CN(CC(C)C)S(=O)(=O)c1ccc(C(=O)Nc2nc(-c3ccccn3)cs2)cc1 | 3.28 µM | > 15 µM | –
